In ChEMBL document CHEMBL4715715, “Synthesis and biological evaluation of arylcinnamide linked combretastatin-A4 hybrids as tubulin polymerization inhibitors and apoptosis inducing agents” (Bioorg Med Chem Lett, 2016):

Experiments:
Assay type in all cases: functional
K562 = test: Antiproliferative activity against human K562 cells assessed as cell growth inhibition measured after 48 hrs by SRB assay
Outline: (§1)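 Sulforhodamine B (SRB) cell-staining assay across a panel of human cancer lines. Growth inhibition is reported as GI50.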

SK-OV-3 = test: Antiproliferative activity against human SK-OV-3 cells assessed as cell growth inhibition measured after 48 hrs by SRB assay; outline: as §1
HOP-62 = test: Antiproliferative activity against human HOP-62 cells assessed as cell growth inhibition measured after 48 hrs by SRB assay; outline: as §1
HeLa = test: Antiproliferative activity against human HeLa cells assessed as cell growth inhibition measured after 48 hrs by SRB assay; outline: as §1
MCF7 = test: Antiproliferative activity against human MCF7 cells assessed as cell growth inhibition measured after 48 hrs by SRB assay; outline: as §1
MIA PaCa-2 = test: Antiproliferative activity against human MIA Paca-2 cells assessed as cell growth inhibition measured after 48 hrs by SRB assay; outline: as §1
DU-145 = test: Antiproliferative activity against human DU-145 cells assessed as cell growth inhibition measured after 48 hrs by SRB assay; outline: as §1
COLO 205 = test: Antiproliferative activity against human COLO 205 cells assessed as cell growth inhibition measured after 48 hrs by SRB assay; outline: as §1

SMILES | GI50 (K562) [µM] | GI50 (SK-OV-3) [µM] | GI50 (HOP-62) [µM] | GI50 (HeLa) [µM] | GI50 (MCF7) [µM] | GI50 (MIA PaCa-2) [µM] | GI50 (DU-145) [µM] | GI50 (COLO 205) [µM]
COc1cc(/C=C/C(=O)Nc2c(/C=C\c3cc(OC)c(OC)c(OC)c3)ccc(OC)c2O)ccc1[N+](=O)[O-] | 0.096 | 7.9 | 0.084 | 0.099 | 0.095 | 23.5 | 0.075 | 0.096
COc1ccc(/C=C/C(=O)Nc2c(/C=C\c3cc(OC)c(OC)c(OC)c3)ccc(OC)c2O)cc1[N+](=O)[O-] | 46.8 | 52.6 | 71.3 | 49.2 | 19.4 | > 100 | 64.7 | > 100
C#CCOc1cccc(/C=C/C(=O)Nc2c(/C=C\c3cc(OC)c(OC)c(OC)c3)ccc(OC)c2O)c1 | > 100 | > 100 | > 100 | > 100 | 11.6 | > 100 | 96.4 | > 100
COc1ccc(/C=C/C(=O)Nc2c(/C=C\c3cc(OC)c(OC)c(OC)c3)ccc(OC)c2O)cc1O | 23.7 | 1.8 | 17.1 | 15.9 | 0.095 | 46.3 | 0.117 | > 100
COc1cc(/C=C/C(=O)Nc2c(/C=C\c3cc(OC)c(OC)c(OC)c3)ccc(OC)c2O)ccc1O | 0.093 | 0.096 | 0.079 | 0.09 | 0.06 | 0.098 | 0.072 | 0.098
COc1cccc(/C=C/C(=O)Nc2c(/C=C\c3cc(OC)c(OC)c(OC)c3)ccc(OC)c2O)c1 | 0.098 | 17.6 | 65.4 | 18.1 | 59.5 | 93.9 | > 100 | > 100
COc1ccc(/C=C\c2cc(OC)c(OC)c(OC)c2)c(NC(=O)/C=C/c2ccc([N+](=O)[O-])cc2)c1O | 0.097 | 17 | 0.061 | 15.7 | 0.072 | 40.8 | 0.085 | 10.3
COc1ccc(/C=C\c2cc(OC)c(OC)c(OC)c2)c(NC(=O)/C=C/c2ccc(F)cc2)c1O | 23.5 | 47.5 | 43 | 24 | 0.066 | 78.1 | 0.083 | 67.6
COc1ccc(/C=C/C(=O)Nc2c(/C=C\c3cc(OC)c(OC)c(OC)c3)ccc(OC)c2O)cc1N | 0.089 | 0.097 | 0.044 | 0.091 | 0.05 | 14.3 | 0.079 | 0.089
COc1ccc(/C=C\c2cc(OC)c(OC)c(OC)c2)c(NC(=O)/C=C/c2cc(OC)c(OC)c(OC)c2)c1O | 28 | 20.9 | 24.8 | 14.9 | 0.079 | 64.5 | 0.095 | 76
COc1ccc(/C=C\c2cc(OC)c(OC)c(OC)c2)c(NC(=O)/C=C/c2cccc(O)c2)c1O | 0.094 | 0.097 | 0.082 | 0.0949 | 0.063 | 0.098 | 0.07 | 13.4
COc1ccc(/C=C\c2cc(OC)c(OC)c(OC)c2)c(NC(=O)/C=C/c2ccc(Cl)cc2)c1O | 24.9 | 62.6 | 79.4 | 38.8 | 55.5 | > 100 | 54.1 | > 100
COc1cc(/C=C/C(=O)Nc2c(/C=C\c3cc(OC)c(OC)c(OC)c3)ccc(OC)c2O)ccc1N | 0.082 | 0.094 | 0.031 | 0.09 | 0.074 | 0.097 | 0.085 | 0.086
